Results as given in ChEMBL document CHEMBL3994605, “Synthesis and biological evaluation of curcumin inspired indole analogues as tubulin polymerization inhibitors” (Eur J Med Chem, 2017).
Active and inactive are the calls of the source. No cut-off for these calls is given here.

How the values were obtained:
BT-549 [1] = test: Potency index, ratio of curcumin IC50 to compound IC50 for human BT549 cells; assay type: functional
PC-3 [2] = test: Induction of apoptosis in human PC3 cells assessed as nuclear shrinkage at 2.5 to 5 uM after 48 hrs by DAPI staining based fluorescence microscopic method; assay type: functional, cell-based
How it was run: (§1)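 PC-3 cells were seeded at 25,000 per well and adhered overnight, then exposed 48 h. Cells were fixed in 4% neutral buffered formalin for 20 min and permeabilized with 0.2% Triton X for 5 min. DAPI (1 mg/mL) staining ran 10 min at room temperature, followed by fluorescence microscopy (ex 350, em 460 nm) at 200×.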

PC-3 [3] = test: Induction of apoptosis in human PC3 cells assessed as chromatin condensation at 2.5 to 5 uM after 48 hrs by acridine orange/ethidium bromide staining based fluorescence microscopic method; assay type: functional, cell-based
How it was run: (§2)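 PC-3 cells were plated at 25,000 per well, grown 24 h, then exposed 48 h. Cells were PBS-washed, stained with acridine orange and ethidium bromide ([…]), and imaged immediately by fluorescence microscopy (ex 488, em 550 nm) at 200×.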

PC-3 [4] = test: Antiproliferative activity against human PC3 cells after 48 hrs by MTT assay; assay type: functional, cell-based; conditions: PC-3, 48 h
How it was run: (§3)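 MTT read-out. Cells were seeded at 5 × 10^3 per well in DMEM or RPMI with 10% FBS and grown 24 h at 37 °C in CO2. Compound dilutions in medium, with vehicle control, were then added for 48 h. MTT (0.5 mg/mL in medium) was given for 4 h, formazan was dissolved in DMSO, and A570 was read. IC50 was taken from concentration–response curves as mean ± SD of three experiments run in triplicate.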

PC-3 [5] = test: Cell cycle arrest in human PC3 cells assessed as accumulation at subG1 phase at 2.5 uM after 24 hrs by propidium iodide staining based flow cytometry (reference value: 4.29 to 7.23%); assay type: functional
How it was run: (§4)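 PC-3 cells were seeded at 1 × 10^5 cells/mL, attached 24 h, then treated 24 h. Cells were fixed overnight in 70% ethanol in PBS. Staining used propidium iodide ([…]) with RNase A ([…]) and 0.1% Triton X-100 for 30 min at 37 °C in the dark. About 10,000 events per sample were acquired by flow cytometry.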

PC-3 [6] = test: Cell cycle arrest in human PC3 cells assessed as accumulation at S phase at 5 uM after 24 hrs by propidium iodide staining based flow cytometry (reference value: 3.3 to 5.58%); assay type: functional; how it was run: as §4
MDA-MB-231 [7] = test: Antiproliferative activity against human MDA-MB-231 cells after 48 hrs by MTT assay; assay type: functional, cell-based; conditions: MDA-MB-231, 48 h; how it was run: as §3
PC-3 [8] = test: Cell cycle arrest in human PC3 cells assessed as accumulation at G2/M phase at 10 uM after 24 hrs by propidium iodide staining based flow cytometry (reference value: 12.2 to 24.74%); assay type: functional; how it was run: as §4
PC-3 [9] = test: Induction of apoptosis in human PC3 cells assessed as horse shoe shaped nuclei at 2.5 to 5 uM after 48 hrs by DAPI staining based fluorescence microscopic method; assay type: functional, cell-based; how it was run: as §1
PC-3 [10] = test: Cell cycle arrest in human PC3 cells assessed as accumulation at subG1 phase at 5 uM after 24 hrs by propidium iodide staining based flow cytometry (reference value: 4.29 to 7.23%); assay type: functional; how it was run: as §4
DU-145 [11] = test: Potency index, ratio of curcumin IC50 to compound IC50 for human DU145 cells; assay type: functional
BT-549 [12] = test: Antiproliferative activity against human BT549 cells after 48 hrs by MTT assay; assay type: functional, cell-based; conditions: BT-549, 48 h; how it was run: as §3
PC-3 [13] = test: Cell cycle arrest in human PC3 cells assessed as accumulation at S phase at 10 uM after 24 hrs by propidium iodide staining based flow cytometry (reference value: 3.3 to 5.58%); assay type: functional; how it was run: as §4
A549 = test: Antiproliferative activity against human A549 cells after 48 hrs by MTT assay; assay type: functional, cell-based; conditions: A549, 48 h; how it was run: as §3
PC-3 [14] = test: Cell cycle arrest in human PC3 cells assessed as accumulation at G0/G1 phase at 2.5 uM after 24 hrs by propidium iodide staining based flow cytometry (reference value: 65.04 to 76.95%); assay type: functional; how it was run: as §4
HGC-27 = test: Antiproliferative activity against human HGC27 cells after 48 hrs by MTT assay; assay type: functional, cell-based; conditions: HGC-27, 48 h; how it was run: as §3
PC-3 [15] = test: Cell cycle arrest in human PC3 cells assessed as accumulation at G0/G1 phase at 10 uM after 24 hrs by propidium iodide staining based flow cytometry (reference value: 65.04 to 76.95%); assay type: functional; how it was run: as §4
PC-3 [16] = test: Potency index, ratio of curcumin IC50 to compound IC50 for human PC3 cells; assay type: functional
PC-3 [17] = test: Cell cycle arrest in human PC3 cells assessed as accumulation at S phase at 2.5 uM after 24 hrs by propidium iodide staining based flow cytometry (reference value: 3.3 to 5.58%); assay type: functional; how it was run: as §4
Sus scrofa = species on record: Sus scrofa; test: Inhibition of porcine brain tubulin polymerization assessed as reduction in incorporation of fluorescent reporter at 10 uM by fluorescence based assay relative to control
How it was run: (§5)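 Cell-free mix contained porcine brain tubulin (2 mg/mL) in 80 mM PIPES pH 6.9 with 2.0 mM MgCl2, 0.5 mM EGTA, 1.0 mM GTP and glycerol, with or without compound. Polymerization was tracked as a time-dependent fluorescence rise from reporter incorporation (ex 360, em 440 nm), with nocodazole as positive control. Inhibition was scored versus the untreated control. For IC50, the concentration giving 50% inhibition of assembly was used.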

PC-3 [18] = test: Induction of mitochondrial membrane potential loss in human PC3 cells assessed as ratio of green to red fluorescence at 5 uM after 24 hrs by JC1 staining based spectrofluorometric method (reference value: 0.103); assay type: functional
DU-145 [19] = test: Antiproliferative activity against human DU145 cells after 48 hrs by MTT assay; assay type: functional, cell-based; conditions: DU-145, 48 h; how it was run: as §3
PC-3 [20] = test: Cell cycle arrest in human PC3 cells assessed as accumulation at G2/M phase at 2.5 uM after 24 hrs by propidium iodide staining based flow cytometry (reference value: 12.2 to 24.74%); assay type: functional; how it was run: as §4
PC-3 [21] = test: Induction of apoptosis in human PC3 cells assessed as pyknotic nuclei at 2.5 to 5 uM after 48 hrs by DAPI staining based fluorescence microscopic method; assay type: functional, cell-based; how it was run: as §1
PC-3 [22] = test: Induction of apoptosis in human PC3 cells assessed as nuclear fragmentation at 2.5 to 5 uM after 48 hrs by DAPI staining based fluorescence microscopic method; assay type: functional, cell-based; how it was run: as §1
[23] = Inhibition of porcine brain tubulin polymerization assessed as reduction in incorporation of fluorescent reporter by fluorescence based assay; parameters: species or system Sus scrofa; how it was run: as §5
HeLa = test: Antiproliferative activity against human HeLa cells after 48 hrs by MTT assay; assay type: functional, cell-based; how it was run: as §3
PC-3 [24] = test: Induction of apoptosis in human PC3 cells assessed as destructive fragmentation of nuclei at 2.5 to 5 uM after 48 hrs by acridine orange/ethidium bromide staining based fluorescence microscopic method; assay type: functional, cell-based; how it was run: as §2
PC-3 [25] = test: Cell cycle arrest in human PC3 cells assessed as accumulation at G0/G1 phase at 5 uM after 24 hrs by propidium iodide staining based flow cytometry (reference value: 65.04 to 76.95%); assay type: functional; how it was run: as §4
PC-3 [26] = test: Cell cycle arrest in human PC3 cells assessed as accumulation at G2/M phase at 5 uM after 24 hrs by propidium iodide staining based flow cytometry (reference value: 12.2 to 24.74%); assay type: functional; how it was run: as §4
PC-3 [27] = test: Induction of apoptosis in human PC3 cells assessed as horse shoe shaped nuclei at 2.5 to 5 uM after 48 hrs by acridine orange/ethidium bromide staining based fluorescence microscopic method; assay type: functional, cell-based; how it was run: as §2
PC-3 [28] = test: Induction of apoptosis in human PC3 cells assessed as cell membrane blebbing at 2.5 to 5 uM after 48 hrs by acridine orange/ethidium bromide staining based fluorescence microscopic method; assay type: functional; how it was run: as §2
4T1 = test: Antiproliferative activity against mouse 4T1 cells after 48 hrs by MTT assay; assay type: functional, cell-based; conditions: 4T1, 48 h; how it was run: as §3
PC-3 [29] = test: Induction of apoptosis in human PC3 cells assessed as chromatin condensation at 2.5 to 5 uM after 48 hrs by DAPI staining based fluorescence microscopic method; assay type: functional, cell-based; how it was run: as §1
MDA-MB-231 [30] = test: Potency index, ratio of curcumin IC50 to compound IC50 for human MDA-MB-231 cells; assay type: functional
RWPE-1 = test: Antiproliferative activity against human RWPE1 cells after 48 hrs by MTT assay; assay type: cell-based; conditions: RWPE-1, 48 h; how it was run: as §3
PC-3 [31] = test: Cell cycle arrest in human PC3 cells assessed as accumulation at subG1 phase at 10 uM after 24 hrs by propidium iodide staining based flow cytometry (reference value: 4.29 to 7.23%); assay type: functional; how it was run: as §4

IC50 (PC-3 [4]) [µM] | IC50 (MDA-MB-231 [7]) [µM] | IC50 (BT-549 [12]) [µM] | IC50 (A549) [µM] | inhibition (Sus scrofa) [%] | IC50 (DU-145 [19]) [µM] | SMILES | Ratio IC50 (BT-549 [1]) | Activity (PC-3 [2]) | Activity (PC-3 [3]) | Activity (PC-3 [5]) [%] | Activity (PC-3 [6]) [%] | Activity (PC-3 [9]) | Activity (PC-3 [10]) [%] | Ratio IC50 (DU-145 [11]) | Activity (PC-3 [14]) [%] | IC50 (HGC-27) [µM] | Ratio IC50 (PC-3 [16]) | Activity (PC-3 [17]) [%] | Ratio (PC-3 [18]) | Activity (PC-3 [20]) [%] | also measured
3.15 | 11.4 | 8.72 | 8.01 | 57.3 | 8.92 | COc1cc(/C=C/C(=O)/C=C/c2c[nH]c3ccccc23)cc(OC)c1OC | 2.8 | Active | Active | 4.74 | 6.2 | Active | 3.46 | 3.2 | 58.47 | 8.65 | 3.9 | 8.94 | 0.132 | 27.04 | Activity (PC-3 [8]): 31.42%; Activity (PC-3 [13]): 10.04%; Activity (PC-3 [15]): 51.68%; Activity (PC-3 [21]): Active; Activity (PC-3 [22]): Active; IC50 [23]: 8.81 µM; IC50 (HeLa): 3.31 µM; Activity (PC-3 [24]): Active; Activity (PC-3 [25]): 58.52%; Activity (PC-3 [26]): 29.87%; Activity (PC-3 [27]): Active; Activity (PC-3 [28]): Active; IC50 (4T1): 9.79 µM; Activity (PC-3 [29]): Active; Ratio IC50 (MDA-MB-231 [30]): 1.4; IC50 (RWPE-1): 6.42 µM; Activity (PC-3 [31]): 5.99%
6.34 | 6.02 | 8.34 | 19 | 51.7 | 7.71 | COc1ccc(OC)c(/C=C/C(=O)/C=C/c2c[nH]c3ccccc23)c1 | 2.9 | Active | Active | 0.6 | 1.36 | Active | 1.31 | 3.7 | 38.65 | 5.21 | 1.9 | 2.43 | 0.135 | 57.54 | Activity (PC-3 [21]): Active; Activity (PC-3 [22]): Active; IC50 [23]: 10.2 µM; IC50 (HeLa): 6.59 µM; Activity (PC-3 [24]): Active; Activity (PC-3 [25]): 41.11%; Activity (PC-3 [26]): 55.93%; Activity (PC-3 [27]): Active; Activity (PC-3 [28]): Active; IC50 (4T1): 16.1 µM; Activity (PC-3 [29]): Active; Ratio IC50 (MDA-MB-231 [30]): 2.6; IC50 (RWPE-1): 18.6 µM
